Laboratory results as given in ChEMBL document CHEMBL1137698, “Synthesis, spectral studies and in vitro antibacterial activity of steroidal thiosemicarbazone and their palladium (Pd (II)) complexes” (2009).
≈ marks a conversion by molar mass, not a printed value.

Tests used:
Staphylococcus aureus [1] = assay: Antibacterial activity against Staphylococcus aureus at 10 to 100 ug/mL after 18 hrs by disk diffusion method; assay type: functional
How it was run: (§1)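 Disk diffusion. Bacteria were subcultured in BHI for 18 h at 37 °C, then suspended in saline to McFarland standard. The suspension was mixed with sterile antibiotic agar at 40 °C and poured into plates. Paper disks of 6.0 mm were placed on nutrient agar. DMSO stock was diluted to 10, 20, 25, 50 and 100 per mL and applied to the disks. A DMSO disk served as negative control. Inhibition zones in mm were read after 18 h at 36 °C.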

Streptococcus pyogenes [2] = assay: Antibacterial activity against Streptococcus pyogenes at 10 to 100 ug/mL after 18 hrs by disk diffusion method; assay type: functional; how it was run: as §1
Salmonella typhimurium [3] = assay: Antibacterial activity against Salmonella Typhimurium at 10 to 100 ug/mL after 18 hrs by disk diffusion method; assay type: functional, Salmonella enterica subsp. enterica serovar Typhimurium; how it was run: as §1
Escherichia coli [4] = assay: Antibacterial activity against Escherichia coli at 10 to 100 ug/mL after 18 hrs by disk diffusion method; assay type: functional; how it was run: as §1
Staphylococcus aureus [5] = assay: Antibacterial activity against Staphylococcus aureus after 18 hrs by […]; assay type: functional
How it was run: (§2)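 MIC by tube macrodilution. Test compounds dissolved in DMSO, serially diluted to final […]. Each tube received 24 h old inoculum, standard inoculum […]. Incubated 18 h at 37 °C. MIC read visually as the lowest concentration preventing visible growth.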

Streptococcus pyogenes [6] = assay: Antibacterial activity against Streptococcus pyogenes after 18 hrs by […]; assay type: functional; how it was run: as §2
Salmonella typhimurium [7] = assay: Antibacterial activity against Salmonella Typhimurium after 18 hrs by […]; assay type: functional, Salmonella enterica subsp. enterica serovar Typhimurium; details: Salmonella enterica; how it was run: as §2
Escherichia coli [8] = assay: Antibacterial activity against Escherichia coli after 18 hrs by […]; assay type: functional; how it was run: as §2
Staphylococcus aureus [9] = assay: Antibacterial activity against Staphylococcus aureus at 30 ug after 18 hrs by disk diffusion method; assay type: functional; details: read-out: IZ
How it was run: (§3)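 Amoxicillin […] disk, positive control in disk diffusion. Bacteria were subcultured in BHI for 18 h at 37 °C and suspended in saline to McFarland standard. Seeded antibiotic agar was poured into plates and 6.0 mm paper disks placed. Inhibition zone in mm was read after 18 h at 36 °C.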

Streptococcus pyogenes [10] = assay: Antibacterial activity against Streptococcus pyogenes at 30 ug after 18 hrs by disk diffusion method; assay type: functional; details: read-out: IZ; how it was run: as §3
Salmonella typhimurium [11] = assay: Antibacterial activity against Salmonella Typhimurium at 30 ug after 18 hrs by disk diffusion method; assay type: functional, Salmonella enterica subsp. enterica serovar Typhimurium; details: Salmonella enterica, read-out: IZ; how it was run: as §3
Escherichia coli [12] = assay: Antibacterial activity against Escherichia coli at 30 ug after 18 hrs by disk diffusion method; assay type: functional; details: read-out: IZ; how it was run: as §3

Row | Compound | inhibition zone (IZ) (Staphylococcus aureus [1]) | inhibition zone (IZ) (Streptococcus pyogenes [2]) | inhibition zone (IZ) (Salmonella typhimurium [3]) | inhibition zone (IZ) (Escherichia coli [4]) | MIC (Staphylococcus aureus [5]) | MIC (Streptococcus pyogenes [6]) | MIC (Salmonella typhimurium [7]) | MIC (Escherichia coli [8]) | zone of inhibition at 30 µg/disc (Staphylococcus aureus [9]) | zone of inhibition at 30 µg/disc (Streptococcus pyogenes [10]) | zone of inhibition at 30 µg/disc (Salmonella typhimurium [11]) | zone of inhibition at 30 µg/disc (Escherichia coli [12])
1 | Cc1ccccc1NC(=S)N/N=C1\CC[C@@]2(C)C(=CC[C@H]3[C@@H]4CC[C@H]([C@H](C)CCCC(C)C)[C@@]4(C)CC[C@@H]32)C1 | 14.2 mm | 12.8 mm | 12.4 mm | 14.2 mm | 64 µg/mL (≈ 117 µM) | 64 µg/mL (≈ 117 µM) | 128 µg/mL (≈ 234 µM) | 128 µg/mL (≈ 234 µM) | – | – | – | –
2 | Cc1ccc(NC(=S)N/N=C2\CC[C@@]3(C)C(=CC[C@H]4[C@@H]5CC[C@H]([C@H](C)CCCC(C)C)[C@@]5(C)CC[C@@H]43)C2)cc1 | 12.6 mm | 11.5 mm | 10.2 mm | 10.2 mm | 256 µg/mL (≈ 467 µM) | 256 µg/mL (≈ 467 µM) | 128 µg/mL (≈ 234 µM) | 128 µg/mL (≈ 234 µM) | – | – | – | –
3 | Cc1cccc(NC(=S)N/N=C2\CC[C@@]3(C)C(=CC[C@H]4[C@@H]5CC[C@H]([C@H](C)CCCC(C)C)[C@@]5(C)CC[C@@H]43)C2)c1 | 12.4 mm | 10.6 mm | 10.6 mm | 11.2 mm | 128 µg/mL (≈ 234 µM) | 128 µg/mL (≈ 234 µM) | 128 µg/mL (≈ 234 µM) | 256 µg/mL (≈ 467 µM) | – | – | – | –
4 | CC1(C)S[C@@H]2[C@H](NC(=O)[C@H](N)c3ccc(O)cc3)C(=O)N2[C@H]1C(=O)O [AMOXICILLIN] | – | – | – | – | 32 µg/mL (≈ 87.6 µM) | 32 µg/mL (≈ 87.6 µM) | 32 µg/mL (≈ 87.6 µM) | 32 µg/mL (≈ 87.6 µM) | 21 mm | 22.2 mm | 25.2 mm | 20 mm
